# ARFGAP1 inh = inhibitors of rat ARFGAP1 GAP activity, primary screen, biochemical, fluorescence polarization, GDP tracer | ADP-ribosylation factor GTPase-activating protein 1 (Rattus norvegicus), Q62848 | Arfgap1-stimulated ARF1 GTP hydrolysis, GDP FP detection | inhibition, % at 16.5 µM | 360,000 compounds, 0.26% hits | AID 651572, 2012;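 active = inhibition above a per-plate limit, mean inhibition of low control wells plus 3 SD, cut at about 25% in these data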;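 also: 0% = DMSO wells with enzyme and 100% = wells lacking Arfgap1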
# Target sequence (Q62848 1-136 limits assumed): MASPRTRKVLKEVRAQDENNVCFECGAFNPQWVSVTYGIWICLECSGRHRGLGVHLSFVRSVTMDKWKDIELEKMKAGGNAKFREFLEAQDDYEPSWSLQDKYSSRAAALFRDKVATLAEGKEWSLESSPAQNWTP
#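 Assay system: Rat Arfgap1 GAP domain (His6, aa 1-136), purified enzyme | Buffer or medium: HEPES 25 mM pH 7.5, NaCl 150 mM, MgCl2, DTT | Schedule: GTP hydrolysis reaction 2 h at 25 °C | Signal: FP of antibody-bound GDP Alexa 633 tracer, ex 620/em 688 nm | Measure: Percent inhibition of Arfgap1-stimulated GTP hydrolysis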
# Rtt109 HAT inh = inhibitors of C. albicans Rtt109/Vps75 HAT, primary screen, biochemical, ThioGlo CoA-SH fluorescence, plate reader. purified Rtt109/Vps75, 4 h. Histone acetyltransferase RTT109 (Candida albicans (strain SC5314 / ATCC MYA-2876)), …. inhibition, % at 34.9 µM. 330,000 compounds, 0.16% hits;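 active = inhibition of at least 50% in every replicate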
# FGF22 binding = binders of human FGF22 protein, primary screen, FGF22 synaptogenesis inhibitor project, biophysical, thermal shift, single point. Fibroblast growth factor 22 (Homo sapiens), Q9HCT0. recombinant FGF22 thermal shift, SYPRO orange fluorescence; percent of sucrose octasulfate shift, DMSO zero. activity (Tm shift, normalised), % at 9.99 µM. 340,000 compounds, 1.5% hits. AID 651658, 2012;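 active = mean Tm shift, scaled 0 neutral to 100 positive control, at about 1.3% or above, every replicate too, limit read from the data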
# Target sequence (Q9HCT0 whole entry, looked up): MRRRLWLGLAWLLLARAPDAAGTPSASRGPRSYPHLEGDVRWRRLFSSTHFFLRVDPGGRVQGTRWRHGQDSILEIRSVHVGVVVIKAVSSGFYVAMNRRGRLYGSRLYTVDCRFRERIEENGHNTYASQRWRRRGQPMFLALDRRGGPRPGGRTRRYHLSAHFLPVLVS
# Efflux pump mplx = inhibitors of Candida efflux pumps in yeast, primary screen, S. cerevisiae, Nile Red, multiplex | S. cerevisiae Candida pump triplex | inhibition, % at 10 µM | 330,000 compounds, 0.44% hits;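 active = plate passing quality check with inhibition over a set limit, or well fluorescence over plate mean plus 4 SD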;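 also: Nile Red retained in pooled yeast measured as flow cytometry median fluorescence; 0% = buffer negative control and 100% = Enniatin B positive control; higher means more Nile Red kept so more efflux inhibition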
# ASAP1 GAP inh = inhibitors of human ASAP1 ArfGAP activity, primary screen, biochemical, fluorescence polarization | 360,000 compounds, 0.19% hits | ASAP1-stimulated ARF1 GTP hydrolysis, GDP FP detection | inhibition, % at 16.5 µM | Arf-GAP with SH3 domain, ANK repeat and PH domain-containing protein 1 (Homo sapiens), …; in the data active = inhibition above about 25%;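 also: 0% = vehicle with enzyme and substrate and 100% = no enzyme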
# Cmpd fluor yeast = counter-screen for efflux pump inhibitors: compound fluorescence | 1,700 compounds, 4% hits | S. cerevisiae AD/pABC3, flow cytometry | shares compounds with Efflux pump mplx | fluorescence ratio to DMSO, % at 10 µM;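 active = fluorescence ratio to DMSO above its plate's cutoff, the plate mean ratio plus 5 SD, cut at about 210% in these data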;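 also: unstained yeast with no Nile Red so the signal is compound autofluorescence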
# Mdr1 pump inh = inhibitors of Candida albicans Mdr1 efflux, confirmation, flow cytometry, singleplex, Cherry Pick1 set. shares compounds with Efflux pump mplx. S. cerevisiae AD/CaMDR1, Nile Red efflux. inhibition, % at 10 µM. 1,700 compounds, 1% hits; in the data active = inhibition above about 26%;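 also: 0% = DMSO vehicle and 100% = reference inhibitor; higher means more Nile Red retained so more efflux inhibition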
# CaCdr2 efflux inh = inhibitors of Candida albicans Cdr2 efflux pump, confirmation, S. cerevisiae AD/CaCDR2, flow cytometry, cherry pick 1, singleplex; shares compounds with Efflux pump mplx; Nile Red retention; Nile Red retention ratio vs DMSO, % at 10 µM; 1,700 compounds, 4% hits; in the data active = Nile Red retention ratio vs DMSO above about 190%;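 also: higher ratio means more blocking of Cdr2 efflux of the dye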
# CaCdr1 efflux inh = inhibitors of Candida albicans Cdr1 efflux pump, confirmation, S. cerevisiae AD/CaCDR1, flow cytometry, cherry pick 1, singleplex | inhibition, % at 10 µM | shares compounds with Efflux pump mplx | Nile Red efflux | AID 588522, 2011 | 1,700 compounds, 1% hits;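 active = inhibition above the screen-wide mean plus twice its standard deviation, cut at about 32% in these data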
# * = called active by the depositor; . = no result shown. Hits are enriched below; roughly 1.9% of the tested compounds scored in any of these assays.
SMILES,ARFGAP1 inh,Rtt109 HAT inh,FGF22 binding,Efflux pump mplx,ASAP1 GAP inh,Cmpd fluor yeast,Mdr1 pump inh,CaCdr2 efflux inh,CaCdr1 efflux inh
COc1ccc(-c2[nH]ncc2/C=N\NC(=O)c2cccs2)cc1OC,12,10,0,0,3,.,.,.,.
COc1cc(OC)cc(C(=O)Nn2cc(C(=O)N3CCN(C)CC3)c3ccccc3c2=O)c1,-2,4,.,0,8,.,.,.,.
Cc1cc(C)n2nc(C(=O)OCC(=O)c3ccccc3)nc2n1,10,7,0,0,-11,.,.,.,.
COc1ccc(NC(=O)CN(C)C(=O)/C=C/c2cn(-c3ccccc3)nc2-c2ccc(C)cc2)cc1,8,-1,0,0.5*,15,91,0,112,0
Cc1cc(OCc2nc(-c3cccnc3)no2)c(C)cc1Br,-3,-8,.,0,-3,.,.,.,.
COc1cccc(-c2sc3cc(OC)c(OC)cc3c2-c2ccc(OCCN3CCCCC3)cc2)c1,.,2,.,1,.,98,0,116,0
Cn1c(=O)oc2cc(S(=O)(=O)N3CCc4ccccc43)ccc21,5,8,0,0,1,.,.,.,.
CCN(CC)S(=O)(=O)c1ccc(C(=O)OCC(=O)NCCN2C(=O)CSC2=O)cc1,-2,-3,0,0,7,109,0,112,0
CC1=NN(C(=O)COc2cc(C)ccc2C(C)C)C(O)(c2ccccc2)C1 (stereo unspecified),3,4,0,0,-15,.,.,.,.
Cc1ccc(S(=O)(=O)NCC(=O)OCC(=O)NCc2ccc3c(c2)OCO3)cc1,6,-10,0,.,7,.,.,.,.
CCCNC(=O)C[C@@H]1CC[C@H]2[C@H](COc3ccc(NS(=O)(=O)CC)cc3C(=O)N2C)O1,.,.,0,.,.,.,.,.,.
O=C(N/N=C/c1cccnc1)c1[nH]ncc1Br,-4,-7,0,0,6,.,.,.,.
O=c1[nH]c(C2CCN(S(=O)(=O)c3ccc4c(c3)OCCO4)CC2)nc2c1nnn2Cc1cccc(F)c1,-10,13,0,3.2*,7,108,0,106,1
COc1ccc([C@H]2[C@H](C(=O)C(C)(C)C)N3N=Cc4ccccc4C3[C@]23N=C(c2ccccc2)OC3=O)cc1 (stereo partly specified),5,-10,.,0.8*,-6,121,0,129,0
O=C(CN1CCN(S(=O)(=O)c2ccccc2F)CC1)Nc1ccccc1C(=O)c1ccccc1,-14,.,0,0.5*,-4,111,0,98,0
COc1ccc(-n2ncc3c2CC(C)(C)CC3NC(=O)c2cnc(C)cn2)cc1 (stereo unspecified),-10,3,0,0,8,105,0,96,0
CC(=O)Nc1ccc(C2=NOC(C)(C)C(=O)N2Cc2cccc(C#N)c2)cc1,-21,.,0,.,16,.,.,.,.

# Screening results as filed in PubChem.
